We go through twelve compounds from ChEMBL document CHEMBL3627629 (Bioorg Med Chem Lett, 2015).

Bounds are passed on as bounds.

What all share (format): cell-based
Assay [1] concerns the target T1, Muscarinic acetylcholine receptor M1 (Homo sapiens, UniProt P11229).
T1 sequence (P11229 whole entry): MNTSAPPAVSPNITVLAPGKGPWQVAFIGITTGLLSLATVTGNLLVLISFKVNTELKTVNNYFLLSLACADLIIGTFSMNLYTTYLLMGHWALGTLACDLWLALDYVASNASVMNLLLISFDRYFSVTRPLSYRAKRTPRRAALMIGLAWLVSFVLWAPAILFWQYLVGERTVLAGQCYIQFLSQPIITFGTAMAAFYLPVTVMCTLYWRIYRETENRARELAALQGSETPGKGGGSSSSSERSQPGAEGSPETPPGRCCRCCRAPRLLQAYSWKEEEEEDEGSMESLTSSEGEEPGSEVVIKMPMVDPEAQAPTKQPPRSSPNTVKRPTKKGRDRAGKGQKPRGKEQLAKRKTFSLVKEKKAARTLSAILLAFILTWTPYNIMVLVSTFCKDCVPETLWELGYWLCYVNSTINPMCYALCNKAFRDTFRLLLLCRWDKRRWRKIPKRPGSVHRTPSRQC
Nature of the assay: Displacement of [3H]NMS from human muscarinic M1 receptor expressed in CHO cells after 2 hrs by liquid scintillation spectrometry analysis. The essentials:
(§1)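 Membranes from CHO cells stably expressing recombinant human receptor: 10 µg protein/well for M1 and M5, 3 µg for M3. Incubated with 0.3 nM [3H]NMS and 1 nM–100 µM analog in 50 mM Tris-HCl pH 7.4, 2 h at 25 °C. Nonspecific binding defined with 1 µM atropine. GF/B filtration, washed three times. Ki from IC50 by Cheng-Prusoff. Three independent experiments in duplicate, mean ± SEM.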
In general terms: Displacement assays read how much labelled ligand stays bound in the presence of the test substance.

Assay [2] has as its target Muscarinic acetylcholine receptor M3 (Homo sapiens, UniProt P20309). As to the kind of experiment: Displacement of [3H]NMS from human muscarinic M3 receptor expressed in CHO cells after 2 hrs by liquid scintillation spectrometry analysis. The method in brief: as §1
Assay [3] concerns the target T2, Muscarinic acetylcholine receptor M5 (Homo sapiens, UniProt P08912).
T2 sequence (P08912 whole entry): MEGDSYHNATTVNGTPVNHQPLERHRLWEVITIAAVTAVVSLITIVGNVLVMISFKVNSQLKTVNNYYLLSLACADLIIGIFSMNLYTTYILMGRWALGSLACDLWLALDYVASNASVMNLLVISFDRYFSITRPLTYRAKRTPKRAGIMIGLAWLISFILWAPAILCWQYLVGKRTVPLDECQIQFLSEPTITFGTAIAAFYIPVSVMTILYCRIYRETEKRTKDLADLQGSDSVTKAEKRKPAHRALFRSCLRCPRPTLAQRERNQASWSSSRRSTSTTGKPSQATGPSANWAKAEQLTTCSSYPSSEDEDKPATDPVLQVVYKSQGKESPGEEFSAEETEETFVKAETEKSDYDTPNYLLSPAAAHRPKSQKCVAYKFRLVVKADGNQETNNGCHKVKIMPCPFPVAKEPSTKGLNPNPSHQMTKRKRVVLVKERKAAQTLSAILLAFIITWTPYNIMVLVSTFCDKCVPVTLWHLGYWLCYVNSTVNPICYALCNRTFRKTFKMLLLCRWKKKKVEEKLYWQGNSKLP
Nature of the assay: Displacement of [3H]NMS from human muscarinic M5 receptor expressed in CHO cells after 2 hrs by liquid scintillation spectrometry analysis. The method in brief: as §1

Chain of Muscarinic acetylcholine receptor M3 (P20309 whole entry): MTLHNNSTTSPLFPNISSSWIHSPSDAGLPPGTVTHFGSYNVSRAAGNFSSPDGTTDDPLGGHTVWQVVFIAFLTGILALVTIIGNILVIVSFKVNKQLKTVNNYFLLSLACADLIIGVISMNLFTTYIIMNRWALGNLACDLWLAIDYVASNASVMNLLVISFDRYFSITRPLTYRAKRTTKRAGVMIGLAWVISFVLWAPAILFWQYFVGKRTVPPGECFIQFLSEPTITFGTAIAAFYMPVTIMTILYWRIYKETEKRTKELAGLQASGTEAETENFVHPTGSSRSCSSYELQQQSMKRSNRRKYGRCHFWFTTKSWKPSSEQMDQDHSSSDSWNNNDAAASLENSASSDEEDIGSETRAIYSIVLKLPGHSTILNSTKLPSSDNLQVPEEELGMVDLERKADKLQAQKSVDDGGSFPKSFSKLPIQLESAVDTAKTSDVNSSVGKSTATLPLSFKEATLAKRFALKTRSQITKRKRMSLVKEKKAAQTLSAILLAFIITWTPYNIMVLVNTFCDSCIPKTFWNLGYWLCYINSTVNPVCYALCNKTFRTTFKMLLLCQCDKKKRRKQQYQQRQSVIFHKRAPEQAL

As to `COc1ccc(CCC(=O)OCC2(c3ccccc3)CCN(C)CC2)cc1`, the Ki in assay [1] stood at 0.67 µM; in assay [2], 0.37 µM; in assay [3], 0.38 µM.
In the same order, the values of `COc1ccc(CCC(=O)NCC2(c3ccccc3)CCN(C)CC2)cc1` are 3.44 µM, 1.54 µM and 1.81 µM.
For `COc1ccc(CCOC(=O)NCC2(c3ccccc3)CCN(C)CC2)cc1`, the Ki in assay [1] was determined as 2.91 µM; in assay [2], 2.3 µM; in assay [3], 2.05 µM.
For `COc1ccc(CCOC(=O)C2(c3ccccc3)CCN(C)CC2)cc1OC`, the Ki in assay [1] was 10.8 µM; in assay [2], 5.26 µM; in assay [3], 6.95 µM.
Consider `COc1ccc(CCOC(=O)C2(c3ccccc3)CCN(C)CC2)cc1`, for which the figures for the Ki in assay [1], in assay [2] and in assay [3] were 1.2 µM, 0.64 µM and 0.87 µM, respectively.
In the case of `COc1ccc(CCNC(=O)C2(c3ccccc3)CCN(C)CC2)cc1OC`, the Ki in assay [1] was above 30 µM; in assay [2], above 10 µM; in assay [3] it was above 30 µM.
`COc1ccc(CCNC(=O)OCC2(c3ccccc3)CCN(C)CC2)cc1OC`: the values for the Ki in assay [1], in assay [2] and in assay [3] were 5.09 µM, 4.03 µM and 5.41 µM, respectively.
As for `COc1ccc(CCNC(=O)NCC2(c3ccccc3)CCN(C)CC2)cc1`, the Ki in assay [1] worked out at 5.4 µM; in assay [2] it was 3.55 µM; in assay [3], 4.3 µM.
Taken in the same sequence, the figures for `COc1ccc(CCNC(=O)C2(c3ccccc3)CCN(C)CC2)cc1` were above 10 µM, 3.29 µM and 6.97 µM.
On to `COc1ccc(CCC(=O)OCC2(c3ccccc3)CCN(C)CC2)cc1OC`, for which the inhibitory constant (Ki) in assay [1] was found to be 3.63 µM; in assay [2], 4.6 µM; in assay [3], 2.14 µM.
Take `COc1ccc(CCC(=O)NCC2(c3ccccc3)CCN(C)CC2)cc1OC`: the results for the Ki in assay [1], in assay [2] and in assay [3] were above 10 µM, above 30 µM and above 10 µM, respectively.
Regarding `COc1ccc(CCNC(=O)NCC2(c3ccccc3)CCN(C)CC2)cc1OC`, the Ki in assay [1], in assay [2] and in assay [3] was above 10 µM each time.

One may read the Ki as a dissociation constant, usually derived from enzyme kinetics or from competition with a known ligand.
